Results on 24 compounds are retold here after ChEMBL document CHEMBL1148799, “Solid-phase synthesis and insights into structure-activity relationships of safinamide analogues as potent and selective inhibitors of type B monoamine oxidase” (J Med Chem, 2007).

Experiment [1] addresses T1, Amine oxidase [flavin-containing] B (Rattus norvegicus, UniProt P19643).
T1 sequence (P19643 whole entry): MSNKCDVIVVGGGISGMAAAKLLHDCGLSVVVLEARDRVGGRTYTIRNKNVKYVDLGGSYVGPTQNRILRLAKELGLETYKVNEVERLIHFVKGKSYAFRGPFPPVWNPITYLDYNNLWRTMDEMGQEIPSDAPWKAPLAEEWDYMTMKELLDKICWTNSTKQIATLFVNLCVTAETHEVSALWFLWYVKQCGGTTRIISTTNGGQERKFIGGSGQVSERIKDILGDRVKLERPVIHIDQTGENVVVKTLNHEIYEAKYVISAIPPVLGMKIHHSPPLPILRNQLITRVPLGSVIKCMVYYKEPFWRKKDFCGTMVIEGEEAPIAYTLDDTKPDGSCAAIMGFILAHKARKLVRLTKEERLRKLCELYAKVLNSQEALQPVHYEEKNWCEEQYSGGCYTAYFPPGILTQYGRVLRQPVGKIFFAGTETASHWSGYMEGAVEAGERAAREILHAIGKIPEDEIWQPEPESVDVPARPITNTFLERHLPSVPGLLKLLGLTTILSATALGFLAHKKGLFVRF
Briefly: Inhibition of rat brain mitochondria MAOB at 10 uM by radioenzymatic assay. An outline of the steps:
(§1)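 Rat brain mitochondrial pellet (500 µg protein) in 0.1 M phosphate buffer, pH 7.40, preincubated 30 min at 37 °C with inhibitor (as methanesulfonate salt) or buffer. Then 0.5 µM ¹⁴C-PEA for 10 min at 37 °C, stopped with perchloric acid. Toluene-extracted metabolites counted by liquid scintillation. IC50 by nonlinear regression from 5–8 concentrations (10^-10–10^-5 M) in duplicate, or % inhibition at one concentration.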

For experiment [2], the target named is T2, Amine oxidase [flavin-containing] A (Rattus norvegicus, UniProt P21396).
T2 sequence (P21396 whole entry): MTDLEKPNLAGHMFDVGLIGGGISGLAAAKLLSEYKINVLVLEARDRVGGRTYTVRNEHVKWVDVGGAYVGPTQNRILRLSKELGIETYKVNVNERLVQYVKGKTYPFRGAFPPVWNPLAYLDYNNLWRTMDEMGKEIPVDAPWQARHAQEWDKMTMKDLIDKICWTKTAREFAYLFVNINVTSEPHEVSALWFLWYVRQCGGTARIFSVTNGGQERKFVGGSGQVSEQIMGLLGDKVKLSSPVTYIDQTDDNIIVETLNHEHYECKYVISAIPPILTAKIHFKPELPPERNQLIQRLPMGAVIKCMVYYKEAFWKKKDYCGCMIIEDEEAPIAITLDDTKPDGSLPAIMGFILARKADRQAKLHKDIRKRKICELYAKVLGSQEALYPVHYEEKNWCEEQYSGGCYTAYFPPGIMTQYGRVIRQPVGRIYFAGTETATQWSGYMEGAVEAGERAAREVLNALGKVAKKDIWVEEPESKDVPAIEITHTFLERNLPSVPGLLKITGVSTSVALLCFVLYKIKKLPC
Briefly: Inhibition of rat brain mitochondria MAOA at 100 uM by radioenzymatic assay. In a few lines: (§2)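 Rat brain mitochondrial pellet (500 µg protein) in 0.1 M phosphate buffer, pH 7.40, preincubated 30 min at 37 °C with inhibitor (as methanesulfonate salt) or buffer. Then 5 µM ¹⁴C-5-HT for 30 min at 37 °C, stopped with HCl. Ether-extracted acidic metabolites counted by liquid scintillation. IC50 by nonlinear regression from 5–8 concentrations (10^-10–10^-5 M) in duplicate, or % inhibition at one concentration.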

Experiment [3] is filed under the species Rattus norvegicus. Briefly: Selectivity index, ratio of IC50 for rat brain mitochondria MAOA to IC50 for rat brain mitochondria MAOB. An outline of the steps:
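IC50(MAO-A)/IC50(MAO-B). Both come from radioenzymatic assays on rat brain mitochondria after 30 min inhibitor preincubation at 37 °C, pH 7.40. MAO-A used 5 µM ¹⁴C-5-HT for 30 min; MAO-B used 0.5 µM ¹⁴C-PEA for 10 min. IC50s from nonlinear regression of duplicate 5–8-point curves.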

In experiment [4] the target is T1, Amine oxidase [flavin-containing] B. Briefly: Inhibition of rat brain mitochondria MAOB by radioenzymatic assay. An outline of the steps: as §1
The target in experiment [5] is T2, Amine oxidase [flavin-containing] A. Briefly: Inhibition of rat brain mitochondria MAOA by radioenzymatic assay. In a few lines: as §2

The compound `C[C@H](NCc1ccc(OCc2ccc([N+](=O)[O-])cc2)cc1)C(N)=O` returned an inhibition at 10 µM in experiment [1] of 37%. The compound further came in with an inhibition at 100 µM in experiment [2] of 22%.

Take `NC(=O)[C@H](CO)NCc1ccc(OCc2ccccc2)cc1`: the Selectivity index in experiment [3] came to 220. The results for the IC50 in experiment [4] and in experiment [5] were 0.41 µM and 90 µM, respectively.

In experiment [2], `NC(=O)[C@H](CO)NCc1ccc(OCc2ccc(Cl)cc2)cc1` returned an inhibition at 100 µM of 47%. Also, the IC50 in experiment [4] is 1.1 µM.

For the compound `C[C@H](NCc1ccc(OCc2cccc(Cl)c2)cc1)C(N)=O`, the Selectivity index in experiment [3] amounted to 3460. In experiment [4], this compound gave an IC50 of 0.033 µM.

Regarding `NC(=O)CNCc1ccc(OCc2ccc([N+](=O)[O-])cc2)cc1`, the Selectivity index in experiment [3] came to 2.3. Besides, the IC50 in experiment [4] was found to be 9.1 µM; in experiment [5] it was 21.2 µM.

On to `C[C@H](C(N)=O)N1CCc2cc(OCc3cccc(F)c3)ccc2C1`, for which the Selectivity index in experiment [3] stood at 2940. For the same compound, the figures for the IC50 in experiment [4] and in experiment [5] were 0.017 µM and 50 µM, respectively.

`C[C@@H](C(N)=O)N1CCc2cc(OCc3cccc(F)c3)ccc2C1`: in experiment [3], the Selectivity index was 188. The IC50 came out at 0.24 µM in experiment [4] and 45 µM in experiment [5].

As for `NC(=O)CNCc1ccc(OCc2cccc(Cl)c2)cc1`, the Selectivity index in experiment [3] came to 109. The IC50 in experiment [4] was 0.34 µM; in experiment [5] it was 37 µM.

In turn, `NC(=O)[C@@H](NCc1ccc(OCc2cccc(Cl)c2)cc1)c1ccccc1` showed an inhibition at 100 µM in experiment [2] of 33%. In experiment [4], the IC50 turned out to be 10.1 µM.

Turning to `NC(=O)[C@H](CO)NCc1ccc(OCc2ccc([N+](=O)[O-])cc2)cc1`, at 100 µM the inhibition in experiment [2] was 38%. Half-maximal inhibition in experiment [4] (IC50) required 7.01 µM.

The compound `C[C@H](NCc1ccc(OCc2ccc(Cl)cc2)cc1)C(N)=O` came in with an inhibition at 100 µM in experiment [2] of 37%. For the same compound, in experiment [4], the IC50 amounted to 2.2 µM.

For `NC(=O)[C@@H](NCc1ccc(OCc2cccc(F)c2)cc1)c1ccccc1`, the Selectivity index in experiment [3] amounted to 3.4. Besides, the IC50 in experiment [4] is 10 µM; in experiment [5], 34 µM.

`NC(=O)CNCc1ccc(OCc2ccc(Cl)cc2)cc1`: the Selectivity index in experiment [3] worked out at 1.7. For the same compound, the IC50 in experiment [4] worked out at 7.1 µM; in experiment [5] it was 12.4 µM.

For `C[C@@H](NCc1ccc(OCc2cccc(Cl)c2)cc1)C(N)=O`, the Selectivity index in experiment [3] came to 90. Further, the IC50 stood at 0.8 µM in experiment [4] and 72 µM in experiment [5].

In turn, `NC(=O)[C@@H](NCc1ccc(OCc2ccccc2)cc1)c1ccccc1` showed an inhibition at 100 µM in experiment [2] of 35%. The IC50 in experiment [4] is 73.8 µM.

On to `C[C@H](NCc1ccc(OCc2ccccc2)cc1)C(N)=O`, for which the Selectivity index in experiment [3] is 388. The IC50 in experiment [4] turned out to be 0.26 µM; in experiment [5], 101 µM.

As for `NC(=O)[C@H](CO)NCc1ccc(OCc2cccc(Cl)c2)cc1`, the Selectivity index in experiment [3] was 1970. The same compound gave an IC50 in experiment [4] of 0.043 µM.

`NC(=O)[C@@H](NCc1ccc(OCc2ccc([N+](=O)[O-])cc2)cc1)c1ccccc1`: in experiment [1], the inhibition at 10 µM was found to be 4%. This compound yielded an inhibition at 100 µM in experiment [2] of 16%.

As to `NC(=O)[C@H](CO)NCc1ccc(OCc2cccc(F)c2)cc1`, in experiment [3], the Selectivity index was determined as 714. Further, in experiment [5], the IC50 came out at 100 µM.

As to `C[C@@H](NCc1ccc(OCc2cccc(F)c2)cc1)C(N)=O`, the IC50 in experiment [5] is 42 µM.

Regarding `NC(=O)CNCc1ccc(OCc2cccc(F)c2)cc1`, in experiment [3], the Selectivity index was 6.1. Besides, the IC50 in experiment [4] amounted to 2.24 µM; in experiment [5], 13.6 µM.

For `NC(=O)CNCc1ccc(OCc2ccccc2)cc1`, in experiment [3], the Selectivity index came to 2.7. In addition, the results for the IC50 in experiment [4] and in experiment [5] were 3.15 µM and 8.5 µM, respectively.

For `NC(=O)[C@@H](CO)NCc1ccc(OCc2cccc(Cl)c2)cc1`, the Selectivity index in experiment [3] was found to be 909. Also, in experiment [5], half-maximal inhibition (IC50) was put at 100 µM.

On to `NC(=O)[C@@H](NCc1ccc(OCc2ccc(Cl)cc2)cc1)c1ccccc1`, for which, in experiment [1], at 10 µM the inhibition was 34%. The compound further displayed an inhibition at 100 µM in experiment [2] of 27%.

For orientation: inhibition means how much of the control response was suppressed. A higher inhibition goes with a response far below the control. Broadly, the IC50 is the concentration needed to halve the response being measured. A lower IC50 goes with greater potency.
